Results as given in PMC4938767 (Structure (London, England : 1993), 2016).

Tests used:
[1] = test system: substrate polypeptide MKAV24; type: biochemical; details: for Kcat/Km: hNaa60 variant, substrate peptide MKAV24, 50 mM HEPES pH 7.5, 100 mM NaCl, 2 mM EDTA, DTNB, 412 nm; for reduction in catalytic efficiency: substrate MKAV24, compared to hNaa60 WT; for change in Km (in words): substrate MKAV24, vs hNaa60 WT; for Wild-type efficiency (%): catalytic efficiency relative to hNaa60 WT; for catalytic efficiency (in words): β3–β4 loop contact mutants
Summary of the method: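 Purified hNaa60 variants (His-SUMO tag cleaved, nickel-purified) with peptide and Ac-CoA in assay buffer, quenched with 3.2 M guanidinium-HCl/100 mM sodium phosphate pH 6.8. CoA detected with DTNB (2 mM final) at 412 nm, negative-control background subtracted. Thiophenolate quantified with ε = 13.7 × 103 M−1 cm−1. Rates taken in the linear phase and fitted for kinetic constants.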

[2] = DSF / purification stability of hNaa60 point mutants; details: for stability on purification (in words): data not shown; for initial fluorescence (in words): vs hNaa60 WT
hNaa60 1–184 = assay: Size-exclusion chromatography, dimer to monomer transition; design: species or system human; details: with Ac-CoA
[3] = test system: N-terminal acetyltransferase Naa50; details: ref Evjenth et al., 2012; cited from earlier work
other acetyltransferases = details: ref De Angelis et al., 1998; Thompson et al., 2001; cited from earlier work

P35A: hNaa60 point mutant, M1p hydrophobic pocket
Kcat/Km [1]: 60 M⁻¹ s⁻¹
reduction in catalytic efficiency [1]: ~6 fold
change in Km (in words) [1]: small increase in Km

H138A: hNaa60 point mutant, catalytic residue
stability on purification (in words) [2]: unstable and could not be purified

Y97F: hNaa60 point mutant, catalytic residue
Wild-type efficiency (%) ([1]; substrate MKAV24): <10%
catalytic activity (in words) ([1]; substrate MKAV24): complete loss of catalytic activity

I36A: hNaa60 point mutant, M1p hydrophobic pocket
Kcat/Km [1]: 60 M⁻¹ s⁻¹
reduction in catalytic efficiency [1]: ~6 fold
change in Km (in words) [1]: small increase in Km
destabilization compared to hNaa60 WT (in words) ([2]; DSF): did not show any signs of destabilization

CC(=O)SCCNC(=O)CCNC(=O)[C@H](O)C(C)(C)COP(=O)(O)OP(=O)(O)OC[C@H]1O[C@@H](n2cnc3c(N)ncnc32)[C@H](O)[C@@H]1OP(=O)(O)O [Ac-CoA, acetyl CoA]
elution of hNaa60 1–184 (oligomeric state, in words) (hNaa60 1–184): elutes at a column volume corresponding to twice the theoretical size of the enzyme

Y165F: hNaa60 point mutant, peptide anchoring residue
Wild-type efficiency (%) ([1]; substrate MKAV24): 24.4%
Kcat/Km [1]: 90 M⁻¹ s⁻¹
reduction in catalytic efficiency [1]: approximately 4 fold

H138F: hNaa60 point mutant, catalytic residue
stability on purification (in words) [2]: unstable and could not be purified

L140A: hNaa60 point mutant, M1p hydrophobic pocket
Wild-type efficiency (%) ([1]; substrate MKAV24): 56.0%
Kcat/Km [1]: 210 M⁻¹ s⁻¹
catalytic efficiency (kcat/Km) as fold of hNaa60 WT ([1]; substrate MKAV24): approximately 0.5 fold

D81A: hNaa60 point mutant, β3–β4 loop contact
Wild-type efficiency (%) ([1]; substrate MKAV24): 136.9%
Kcat/Km [1]: 518 M⁻¹ s⁻¹
catalytic efficiency (in words) ([1]; substrate MKAV24): modest overall effect on catalytic efficiency
destabilization compared to hNaa60 WT (in words) ([2]; DSF): clearly destabilized compared to hNaa60 WT
initial fluorescence (in words) ([2]; DSF): higher initial fluorescence

I84A: hNaa60 point mutant, β3–β4 loop contact
Wild-type efficiency (%) ([1]; substrate MKAV24): 200.4%
Kcat/Km [1]: 758 M⁻¹ s⁻¹
catalytic efficiency (in words) ([1]; substrate MKAV24): modest overall effect on catalytic efficiency
destabilization compared to hNaa60 WT (in words) ([2]; DSF): clearly destabilized compared to hNaa60 WT
initial fluorescence (in words) ([2]; DSF): higher initial fluorescence

Y164F: hNaa60 point mutant, β3–β4 loop contact
Wild-type efficiency (%) ([1]; substrate MKAV24): 154.9%
Kcat/Km [1]: 585 M⁻¹ s⁻¹
destabilization compared to hNaa60 WT (in words) ([2]; DSF): clearly destabilized compared to hNaa60 WT

Y164A: hNaa60 point mutant, β3–β4 loop contact
Wild-type efficiency (%) ([1]; substrate MKAV24): 141.7%
Kcat/Km [1]: 535 M⁻¹ s⁻¹

P35A/I36A/I167A: hNaa60 triple mutant
Wild-type efficiency (%) ([1]; substrate MKAV24): <10%
catalytic activity (in words) ([1]; substrate MKAV24): not able to detect any catalytic activity

I167A: hNaa60 point mutant, M1p hydrophobic pocket
Wild-type efficiency (%) ([1]; substrate MKAV24): 33.3%
Kcat/Km [1]: 123 M⁻¹ s⁻¹
reduction in catalytic efficiency [1]: ~3 fold
change in Km (in words) [1]: small increase in Km

Y38A: hNaa60 point mutant, peptide anchoring residue
Wild-type efficiency (%) ([1]; substrate MKAV24): <10%
catalytic activity (in words) ([1]; substrate MKAV24): complete loss of catalytic activity

CCNC(=O)CCNC(=O)[C@H](O)C(C)(C)COP(=O)(O)OP(=O)(O)OC[C@H]1O[C@@H](n2cnc3c(N)ncnc32)[C@H](O)[C@@H]1OP(=O)(O)O [desulfoCoA]
inhibitor type (Naa50) [3]: competitive inhibitor
inhibitor type (other acetyltransferases) (other acetyltransferases): competitive inhibitor

WT: wild-type hNaa60 enzyme
Wild-type efficiency (%) ([1]; substrate MKAV24): 100%
melting point (apo) ([2]; DSF, apo hNaa60): 47.9 °C
